# Most compounds without a hit are left out; they make up all but 1.9% or so of the library.
# IMP-1 inh: IMP-1 metallo-beta-lactamase inhibitors, primary screen, biochemical, epi-absorbance readout, Pseudomonas aeruginosa enzyme | metallo-beta-lactamase IMP-1 (Pseudomonas aeruginosa) | purified IMP-1, nitrocefin hydrolysis, epi-absorbance fluorescence | inhibition, % at 5.6 µM | hit rate 0.45% among 290,000;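 active means inhibition above the mean plus 3 SD of all compounds in the same screening run, cut at about 4.5% in these data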;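 further: 0% = IMP-1 with DMSO and 100% = DMSO wells lacking enzyme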
#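 System: purified IMP-1; amount: IMP-1 0.2 nM before substrate addition; compound: single dose, 5.6 µM; times: 25 °C, 15 min preincubation, 25 min reaction; signal: Epi-absorbance via hydrolysed-nitrocefin quenching of white-plate fluorescence, 480/530 nm, EDTA stop; benchmarks: DMSO with and without IMP-1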
# DNA FID counter-1: compounds displacing fluorescent DNA intercalator, primary screen, artefact control for HCV NS3 helicase inhibitor project, biochemical, FID fluorescence | hit rate 0.17% among 290,000 | DNA fluorescent intercalator displacement | inhibition, % at 7.9 µM;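 further: 0% = vehicle and 100% = reference compound; higher means more ethidium bromide displaced from hairpin DNA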
# VIM-2 inhibitor: VIM-2 metallo-beta-lactamase inhibitors, primary screen, biochemical, epi-absorbance readout, Pseudomonas aeruginosa enzyme; purified VIM-2, nitrocefin hydrolysis, epi-absorbance fluorescence; inhibition, % at 5.6 µM; hit rate 0.89% among 290,000;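 active means inhibition above the mean of all tested compounds plus 3 SD, cutoff set per screening run, cut at about 7.5% in these data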;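 further: red hydrolysis product quenches plate fluorescence so inhibitors raise well fluorescence; 0% = enzyme with DMSO and 100% = DMSO without enzyme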
# HCV NS3 hel inh: inhibitors of HCV NS3 helicase, primary screen, biochemical, Cy5 molecular beacon fluorescence | inhibition, % at 10.9 µM | Hepatitis C virus NS3 helicase | NS3 helicase DNA unwinding | AID 1800, 2009 | hit rate 0.56% among 290,000;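 active means inhibition above the mean of all tested compounds plus 3 SD, set per campaign, cut at about 35% in these data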;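 further: 0% = DMSO wells and 100% = thioflavine S control wells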
#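 System: Hepatitis C virus NS3 helicase domain fragment enzyme | Reagent: Annealed dual-labelled DNA beacon duplex, ATP-started | Compound dosing: 10.9 µM single point, 0.8% DMSO | Incubation: 1 h reaction at 25 °C, ATP-initiated | Technique: Cy5 fluorescence | Evaluation: Percent inhibition from t60/t0 fluorescence ratio | Benchmarks: Low DMSO, high thioflavine S at 110 µM | Replication: Singlicate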
# NS3 helicase cf: HCV NS3 helicase inhibitors, retest, confirmation, biochemical, Cy5 molecular beacon fluorescence, triplicate; shares compounds with HCV NS3 hel inh; NS3 helicase DNA unwinding; hit rate 31% among 1,600; inhibition, % at 10.9 µM;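 active means inhibition above the mean of all tested compounds plus 3 SD, cutoff set per campaign, cut at about 36% in these data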
# DNA FID counter-2: compounds displacing fluorescent DNA intercalator, artefact control for HCV NS3 helicase inhibitor project, biochemical, FID fluorescence, triplicate; shares compounds with HCV NS3 hel inh; DNA fluorescent intercalator displacement; inhibition, % at 7.9 µM; hit rate 4% among 1,600; AID 1945, 2009;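 further: 0% = vehicle and 100% = reference compound; higher means more displacement of ethidium bromide from the DNA hairpin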
# Starred values were filed as active, the others as inactive; x = not tested or not shown. Unless noted, no stated cut-off is given here; in the data, active means inhibition above about 37%; inactive means the rest.
SMILES,IMP-1 inh,DNA FID counter-1,VIM-2 inhibitor,HCV NS3 hel inh,NS3 helicase cf,DNA FID counter-2
O=C(Nc1ccccc1C(=O)NC(Cc1c[nH]c2ccccc12)C(=O)O)c1ccccc1 (configuration not stated),0,-24,2,40*,42*,-36
Cc1cc(C)n2nc(SCC(=O)Nc3ccc(O)cc3)nc2n1,-3,-1,-3,-8,x,x
CC1=NN(C(N)=S)C(=O)C1N=Nc1ccccc1O (configuration not stated),-2,-4,1,42*,-15,17
COC(=O)c1ccc(CN2CCC(n3nccc3NC(=O)C3CCCC3)CC2)cc1,-4,-2,-3,-14,x,x
Cc1ccc(/C=N/N(C)C2=NS(=O)(=O)c3ccccc32)cc1,-2,-18,5,21,x,x
COc1cc(/C=C2/C(=O)N(c3ccc(C(=O)O)cc3)N=C2C)cc(OC)c1O,-11,-12,-11,22,x,x
Cc1c(C#N)c(O)[nH]c(=O)c1N=Nc1ccc(S(N)(=O)=O)cc1,-3,0,3,57*,-15,12
Cc1ccc2nc(C)cc(N/N=C/c3ccccc3O)c2c1,-5,-9,-5,-2,x,x
Cc1noc(NS(=O)(=O)c2ccc(NC(=O)Cc3ccc([N+](=O)[O-])cc3)cc2)c1C,1,-16,2,42*,29,-14
C[n+]1ccc(CC2C(=[N+]([O-])[O-])C=Nc3ncnn32)cc1 (configuration not stated),-1,20,-2,4,x,x
CCc1ccc(NC(=O)Cc2c(C(=O)O)n(C)c3ccccc23)cc1,-2,-34,-3,37*,52*,-25
O=Cc1cc2ccccc2nc1SCc1ccc(Cl)cc1,0,0,-3,6,x,x
CCOc1ccc(N(CC(=O)N/N=C/c2cccnc2)S(C)(=O)=O)cc1,-2,-6,-2,-18,x,x
CSc1nnc(-c2ccco2)c(-c2ccco2)n1,-3,-10,-1,37*,25,14
O=C(Cn1nc(-c2ccccc2)ccc1=O)N1CCCCC1,-4,-18,-5,11,x,x
CC(=O)c1ccc(N(CC(=O)NC2CCCC2)C(=O)CNC(=O)c2cccs2)cc1,-1,-30,2,37*,-8,-11
CCC1C/C(=C/c2ccco2)C(=O)/C(=C/c2ccco2)C1 (configuration not stated),2,-20,0,46*,77*,12
CSCCC(NC(=O)COc1ccccc1)C(=O)NCCOc1ccc(C)cc1 (configuration not stated),-3,-40,-3,-6,x,x
COc1cccc(C=Nc2cccc3c(=O)[nH][nH]c(=O)c23)c1O,0,-8,-5,1,x,x
CCOC(=O)CSc1nc2ccccc2n2cnnc12,-3,-11,0,-14,x,x
Cc1ccccc1N1C(S)=C(C#N)C(=O)NC1c1cccs1 (configuration not stated),-5,1,-2,67*,-7,2
O=C(Nc1nc2c(F)cc(F)cc2s1)C1CC(=O)N(Cc2ccco2)C1 (configuration not stated),-1,-10,1,41*,-8,-27
COC(=O)c1ccc(C2C(C(=O)c3ccco3)=C(O)C(=O)N2CC2CCCO2)cc1 (configuration not stated),-3,-29,-1,1,x,x
COC1=C/C(=C/c2c(N)n3nc(-c4ccc(C)cc4)sc3nc2=O)C=CC1=O,-3,-3,-3,44*,25,-15
COc1cc(NC(=O)CSc2ccc(-c3ccco3)nn2)cc(OC)c1,-3,-27,-3,36*,-12,0
SMILES,IMP-1 inh,DNA FID counter-1,VIM-2 inhibitor,HCV NS3 hel inh,NS3 helicase cf,DNA FID counter-2
Cc1ccc(NC(=O)COC(=O)C2CC3C=CC2C3)cc1S(=O)(=O)N1CCCCC1 (configuration not stated),0,-21,-1,62*,-3,-20
Cn1cccc1Cc1nnc(SCC(=O)Nc2cccc(F)c2)n1CCc1ccccc1,-3,-53,-5,42*,-6,-27
CCOC(=O)c1cnc(N)nc1C(F)(F)F,0,-3,0,6,x,x
Cc1ccc(/C=C/c2ccc3cccc(O)c3n2)s1,-2,-14,-1,49*,11,-2
O=C(c1ccc2c(c1)OCCO2)N1CCN(c2ccc([N+](=O)[O-])cc2)CC1,0,-5,1,7,x,x
COc1ccc(CCN2C(=NC(=O)C(C)C)SC3CS(=O)(=O)CC32)cc1 (configuration not stated),-4,-19,-1,-9,x,x
COc1cccc(C(=O)NC2CCNCC2)c1,-3,-5,-1,-3,x,x
Cc1ccc(CSCC2Nc3ccc(C(=O)N4CCN(c5cccc(C)c5)C(C)C4)cc3NC2=O)cc1 (configuration not stated),-6,-34,-3,38*,-9,-36
Fc1cccc(Cl)c1C1Nc2cccc3cccc(c23)N1,1,-14,2,45*,-20,31
COc1ccc(-c2ccc(CCC(=O)O)n2-c2ccccc2O)cc1,-2,-19,-3,45*,6,-3
COc1ccccc1-c1cc(C(=O)N2CCc3ccccc3C2)c2ccccc2n1,-3,-22,-1,37*,-17,-41
C=CCn1c(SCc2nc3sc(C(=O)O)c(C)c3c(=O)[nH]2)nnc1-c1ccccc1,-3,-34,-1,41*,-8,6
CC(=C\c1ccco1)/C=C1/SC(=S)N(CC(=O)O)C1=O,-2,-24,-1,45*,3,-1
Cc1ccccc1-c1n[nH]c(=S)n1/N=C/C=C/c1ccco1,-1,-22,-1,38*,-5,7
COc1cc(CO)ccc1Oc1nc2ccccc2n2cnnc12,-4,-4,-1,3,x,x
COc1ccc(-c2ccc(-c3nc4c(c(=O)[nH]c(=O)n4Cc4ccccc4)n3C)o2)c([N+](=O)[O-])c1,-3,-4,0,18,x,x
CCOC(=O)COc1ccc(/C=C2/C(=O)NN(c3ccc(F)cc3)C2=O)cc1OC,-6,-23,-5,36*,-4,11
O=C(O)c1ccc(/C=N/NC(=O)c2cc(-c3ccc4c5c(cccc35)CC4)n[nH]2)cc1,0,-32,-2,37*,65*,-2
COc1ccc(/C=C2\N=C(SC)NC2=O)cc1,-7,0,-3,7,x,x
O=C(N/N=C/c1cc([N+](=O)[O-])ccc1O)C(O)(c1ccccc1)c1ccccc1,-4,-1,-2,46*,-8,19
Cn1cccc1CC(=O)NNC(=S)NC(=O)c1ccc(F)cc1,1,-12,-1,45*,-10,-3
Cc1ccc(N=C2NC(=O)/C(=C\c3ccco3)S2)cc1,-2,-13,-5,40*,-4,-3
COc1ccc(Cn2c(S(=O)(=O)CC(N)=O)nc3ccccc32)cc1[N+](=O)[O-],-4,5,6,0,x,x

# Screening results from PubChem BioAssay.
